For series [1] the following is noted: background statement, no reference given; cited from earlier work.
A further series has as its system HEL cells. As to the kind of experiment: Drug-drug effect on cell survival / cell death. The following applies: for Cell death: 48 h. The series is classed as cell-based, human.
A further series has as its system HSC70 (HSPA8). As to the kind of experiment: HSC70. In kind it is cell-based, human. Conditions: HEL cells, Fig. 1b. The procedure, abridged:
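HEL human erythroleukemia cells were washed and resuspended in serum-free RPMI 1640 (1.2 × 10⁷ cells/200 μl). They were electroporated at 250 V and 250 μF (2-mm gap) with 200 nM HSPA1A/B siRNA, a two-mismatch control, or media only. Test compounds were added for the last 6 h of a 48-h incubation. Read-out was western blot with ECL detection, normalized to actin, at least triplicate.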

Another series has as its system P-STAT3. The experiment in a line: Down-regulation of P-STAT3. In kind it is cell-based. Conditions: Homo sapiens, HEL, read-out: IC50 for P-STAT3 down-regulation.

Read-outs that look alike come from different tables or passages of the source.

The IC50 is the concentration needed to halve the response being measured.

Turning to `C=CCNC1=C2C[C@@H](C)C[C@H](OC)[C@H](O)[C@@H](C)/C=C(\C)[C@H](OC(N)=O)[C@@H](OC)/C=C\C=C(/C)C(=O)NC(=CC1=O)C2=O` [17-AAG, 17-allylamino-17-demethoxygeldanamycin], the Solubility entry in series [1] is recorded as “poor solubility”.
As for “control-siRNA: version of HSPA1 siRNA with two mismatches, 5′-CGACCGAGACAAGCGCAAG-3′, used as control (chemistry not given here)”, the “Effect on cell survival” value in the series with HEL cells (HEL cells) is reported as “no effect”.
As for `CO[C@H]1/C=C\C=C(/C)C(=O)NC2=CC(=O)C(NCCN(C)C)=C(C[C@@H](C)C[C@H](OC)[C@H](O)[C@@H](C)/C=C(\C)[C@@H]1OC(N)=O)C2=O` [17-DMAG, 17-(dimethyl-aminoethylamino)-17-demethoxygeldanamycin], the Cell death is on record as 50% with HEL cells (50% of the IC50, with HSP70 siRNA added) and ~ 10% in the series with HEL cells (50% of the IC50, without siRNA). For the same molecule, the “Effect on HSC70 (HSPA8) expression” value with HSC70 (HSPA8) is “affected by neither”. Besides, the IC50 in the series on P-STAT3 (6 h) is 450 nM; in the series on P-STAT3, 157 nM.

The record behind these values is PMC3152797 (Cancer chemotherapy and pharmacology, 2009).
